The values that follow come from article PMC8453095 (Journal of molecular biology, 2021).

For test [1], the target named is T1, full-length DnaG (Bacillus subtilis, UniProt P05096).
T1 sequence (P05096 1-603): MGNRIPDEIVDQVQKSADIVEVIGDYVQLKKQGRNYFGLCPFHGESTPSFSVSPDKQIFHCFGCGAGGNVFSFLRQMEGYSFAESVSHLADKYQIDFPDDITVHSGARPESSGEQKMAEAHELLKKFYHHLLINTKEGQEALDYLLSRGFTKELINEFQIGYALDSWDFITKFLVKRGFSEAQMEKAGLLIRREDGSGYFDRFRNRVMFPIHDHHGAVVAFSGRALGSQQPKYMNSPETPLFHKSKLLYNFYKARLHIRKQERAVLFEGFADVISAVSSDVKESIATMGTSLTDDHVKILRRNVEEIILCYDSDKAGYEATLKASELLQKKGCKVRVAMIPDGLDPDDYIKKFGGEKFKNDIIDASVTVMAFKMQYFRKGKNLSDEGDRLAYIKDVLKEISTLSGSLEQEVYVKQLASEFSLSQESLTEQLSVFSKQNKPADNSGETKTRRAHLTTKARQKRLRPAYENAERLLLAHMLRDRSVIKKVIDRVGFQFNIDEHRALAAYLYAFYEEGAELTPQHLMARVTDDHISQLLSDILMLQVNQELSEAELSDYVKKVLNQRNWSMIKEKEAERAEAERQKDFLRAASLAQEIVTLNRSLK
The class given is biochemical. Put shortly: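 Full-length His-tagged DnaG, Ni-affinity purified, at 100 nM was added last to 500 nM ssDNA template with 0.4 mM ATP, CTP, UTP and GTP at 0, 12.5, 25, 50, 100, 200 or 400 μM, preincubated ± inhibitor. Buffer: 50 mM Tris pH 7.5 with Mg2+, Mn2+, Ca2+ and 10 mM DTT. Incubated 37°C, 30 min; heteroduplex dye fluorescence read at four time points. V0 per enzyme; Ki fitted to competitive/uncompetitive/noncompetitive/mixed models; n≥3.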

In test [2] the target is DnaG(ZBD+RPD) (Bacillus subtilis, UniProt P05096). The class given is biochemical. Put shortly: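 His-tagged DnaGΔ440-603 (ZBD+RPD), expressed in BL21(DE3) cells and Ni-affinity purified, used at 200 nM. Template (500 nM ssDNA) and NTPs (0.4 mM ATP, CTP, UTP; GTP 0–400 μM) briefly preincubated ± inhibitor before enzyme. Buffer: 50 mM Tris pH 7.5, 10 mM Mg acetate, 5 mM MnCl2, 5 mM CaCl2. Ran at 37°C. Dye read at 5, 10, 20 and 30 min (ex 485/em 528 nm). V0 was normalised to enzyme, and Ki came from inhibition-model fits; n≥3.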

As for `Nc1nc2c(ncn2[C@@H]2O[C@H](COP(=O)(O)OP(=O)(O)O)[C@@H](OP(=O)(O)OP(=O)(O)O)[C@H]2O)c(=O)[nH]1` [ppGpp], in test [1], the affinity, expressed as Ki, was 777 ± 110 µM.
On to `Nc1nc2c(ncn2[C@@H]2O[C@H](COP(=O)(O)OP(=O)(O)OP(=O)(O)O)[C@@H](OP(=O)(O)OP(=O)(O)O)[C@H]2O)c(=O)[nH]1` [pppGpp], for which the Ki (in general, a dissociation constant, usually derived from enzyme kinetics or from competition with a known ligand) was 163 ± 37 µM in test [1] and 115 ± 17.8 µM in test [2].
